Laboratory results: ChEMBL document CHEMBL1156226, “Synthesis and structure-activity relationship studies of peptidomimetic PKB/Akt inhibitors: the significance of backbone interactions” (Bioorg Med Chem, 2010)
Peptide text beside a SMILES is read from it.

What was measured:
[1] = target: T1, RAC-alpha serine/threonine-protein kinase (Homo sapiens, UniProt P31749); assay: Inhibition of PKB at 20 uM by radioactive kinase assay relative to control
Procedure, shortened: (§1)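 PKB/Akt enzyme HisAPHPKBEEEFlag, partly purified in one step on Ni-NTA agarose. The radioactive kinase reaction contains 50 mM Hepes pH 7.4, 0.1 mM EGTA, 0.1% 2-mercaptoethanol, 10 mM magnesium acetate, 3 uM RPRTSSF peptide substrate, 10 uM [γ32P]ATP and 0.005 units enzyme. Inhibition is given as percent reduction of activity against a no-inhibitor control. IC50 values, with 95% confidence ranges, come from curve fitting.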

[2] = target: T1, RAC-alpha serine/threonine-protein kinase; assay: Inhibition of PKB at 5 uM by radioactive kinase assay relative to control; procedure, shortened: as §1
[3] = Stability in presence of trypsin and chymotrypsin assessed as peptide degradation at 1 mM within 30 mins by HPLC; assay type: ADME; conditions: isolated protein, 0.5 h, 1000 µM
Procedure, shortened: (§2)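 Peptide at 1 mM in 200 mM NH4HCO3, pH 8, is mixed with porcine pancreatic trypsin plus chymotrypsin (2.5 mg/ml solution) and incubated at 37 °C. Samples are taken every 30 min and quenched with 2% TFA/30% acetonitrile in water. Degradation is followed by HPLC and MALDI-TOF MS.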

[4] = target: T1, RAC-alpha serine/threonine-protein kinase; assay: Inhibition of PKB by radioactive kinase assay; procedure, shortened: as §1
[5] = target: T1, RAC-alpha serine/threonine-protein kinase; assay: Inhibition of PKB at 100 uM by radioactive kinase assay relative to control; procedure, shortened: as §1
[6] = Stability in presence of trypsin and chymotrypsin assessed as peptide degradation at 1 mM within 90 mins by HPLC; assay type: ADME; conditions: isolated protein, 1.5 h, 1000 µM; procedure, shortened: as §2
[7] = Stability in presence of trypsin and chymotrypsin assessed as peptide degradation at 1 mM after 30 mins by HPLC; assay type: ADME; conditions: read-out: Activity; procedure, shortened: as §2
[8] = target: T1, RAC-alpha serine/threonine-protein kinase; assay: Inhibition of PKB at 50 uM by radioactive kinase assay relative to control; procedure, shortened: as §1
[9] = Stability in presence of trypsin and chymotrypsin assessed as peptide degradation at 1 mM after 2 hrs by HPLC; assay type: ADME; conditions: isolated protein, 1000 µM; procedure, shortened: as §2

T1 sequence (P31749 whole entry): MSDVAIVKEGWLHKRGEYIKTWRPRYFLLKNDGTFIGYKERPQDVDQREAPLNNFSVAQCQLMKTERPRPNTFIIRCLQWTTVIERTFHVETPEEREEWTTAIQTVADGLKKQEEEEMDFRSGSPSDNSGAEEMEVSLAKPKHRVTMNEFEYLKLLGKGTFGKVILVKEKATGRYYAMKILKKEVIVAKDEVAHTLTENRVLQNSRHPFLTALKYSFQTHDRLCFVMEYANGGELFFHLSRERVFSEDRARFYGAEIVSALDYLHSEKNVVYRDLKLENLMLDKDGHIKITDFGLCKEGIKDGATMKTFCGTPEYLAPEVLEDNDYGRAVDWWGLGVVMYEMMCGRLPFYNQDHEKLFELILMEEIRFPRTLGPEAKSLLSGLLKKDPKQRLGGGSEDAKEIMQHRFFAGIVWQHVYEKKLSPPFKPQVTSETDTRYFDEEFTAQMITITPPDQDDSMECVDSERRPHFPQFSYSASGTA

| SMILES | inhibition [1] [%] | inhibition [2] [%] | IC50 [4] [nM] | other results |
| --- | --- | --- | --- | --- |
| CCC[C@H](NC(=O)[C@H](CCCNC(=N)N)NC(=O)[C@@H]1CCCN1C(=O)[C@H](CCCNC(=N)N)NC(=O)[C@H](CCCCN)NC(C)=O)C(=O)N[C@@H](Cc1ccc(O)cc1)C(=O)N[C@@H](CN)C(=O)N[C@@H](CCC(C)C)C(N)=O (HELM PEPTIDE1{[ac].K.R.P.R.[Nva].Y.[NC[C@H](N[*:1])C(=O)[*:2]].[CC(C)CC[C@H](N[*:1])C(=O)[*:2]].[am]}$$$$V2.0) | 85 | 61 | – | – |
| CCC[C@H](NC(=O)[C@H](CCCNC(=N)N)NC(=O)[C@H](C)N(C)C(=O)[C@@H](N)CCCNC(=N)N)C(=O)N[C@@H](Cc1ccc(O)cc1)C(=O)N[C@@H](CN)C(=O)N[C@@H](CCC(C)C)C(N)=O (HELM PEPTIDE1{R.[meA].R.[Nva].Y.[NC[C@H](N[*:1])C(=O)[*:2]].[CC(C)CC[C@H](N[*:1])C(=O)[*:2]].[am]}$$$$V2.0) | – | 77 | 2030 | Stability [3]: Unstable; inhibition [5]: 95%; Stability [6]: Unstable |
| CCC[C@H](NC(=O)[C@H](CCCNC(=N)N)NC(=O)[C@@H]1CCCN1C(=O)[C@H](CCCNC(=N)N)NC(=O)[C@H](CCCNC(=N)N)NC(C)=O)C(=O)N[C@@H](Cc1ccc(O)cc1)C(=O)N[C@@H](CN)C(=O)N[C@@H](CCC(C)C)C(N)=O (HELM PEPTIDE1{[ac].R.R.P.R.[Nva].Y.[NC[C@H](N[*:1])C(=O)[*:2]].[CC(C)CC[C@H](N[*:1])C(=O)[*:2]].[am]}$$$$V2.0) | 94 | 83 | – | – |
| CCC[C@H](NC(=O)[C@H](CCCNC(=N)N)NC(=O)[C@@H]1CCCN1C(=O)[C@H](CCCNC(=N)N)NC)C(=O)N[C@@H](Cc1ccc(O)cc1)C(=O)N[C@@H](CN)C(=O)N[C@@H](CCC(C)C)C(N)=O (HELM PEPTIDE1{[meR].P.R.[Nva].Y.[NC[C@H](N[*:1])C(=O)[*:2]].[CC(C)CC[C@H](N[*:1])C(=O)[*:2]].[am]}$$$$V2.0) | – | 85 | 920 | inhibition [5]: 97% |
| CCC[C@H](NC(=O)[C@H](CCCNC(=N)N)NC(=O)[C@@H]1CCCN1C(=O)[C@H](CCCNC(=N)N)NC(=O)[C@H](CCCCN)NC(C)=O)C(=O)N[C@@H](Cc1ccc(O)cc1)C(=O)N[C@@H](CN)C(=O)N[C@@H](CCC(C)C)C(=O)O (HELM PEPTIDE1{[ac].K.R.P.R.[Nva].Y.[NC[C@H](N[*:1])C(=O)[*:2]].[CC(C)CC[C@H](N[*:1])C(=O)O]}$$$$V2.0) | 46 | – | – | – |
| CCC[C@H](NC(=O)[C@H](CCCNC(=N)N)NC(=O)[C@@H]1CCCN1C(=O)[C@@H](N)CCCNC(=N)N)C(=O)N[C@@H](Cc1ccc(O)cc1)C(=O)N[C@@H](CN)C(=O)N[C@@H](CCC(C)C)C(N)=O (HELM PEPTIDE1{R.P.R.[Nva].Y.[NC[C@H](N[*:1])C(=O)[*:2]].[CC(C)CC[C@H](N[*:1])C(=O)[*:2]].[am]}$$$$V2.0) | 96 | 87 | 940 | inhibition [5]: 99%; metabolised at 0.5 h, 1000 µM [7]: 40%; inhibition [8]: 99%; Stability [9]: Unstable |
| CCC[C@H](NC(=O)[C@H](CCCNC(=N)N)NC(=O)[C@@H]1CCCN1C(=O)[C@@H](N)CCCNC(=N)N)C(=O)N[C@@H](Cc1ccc(O)cc1)C(=O)N[C@H](CS)C(=O)N[C@@H](CCC(C)C)C(N)=O | – | 95 | – | inhibition [8]: 95% |

More lines, main results first:

| inhibition [1] [%] | inhibition [2] [%] | IC50 [4] [nM] | SMILES | other results |
| --- | --- | --- | --- | --- |
| 40 | – | – | CCC[C@H](NC(=O)[C@H](CCCNC(=N)N)NC(=O)[C@@H]1CCCN1C(=O)[C@H](CCCNC(=N)N)NC(=O)[C@H](N)CCCNC(=N)N)C(=O)N[C@@H](Cc1ccc(O)cc1)C(=O)N[C@@H](CN)C(=O)N[C@@H](CCC(C)C)C(N)=O | – |
| 3 | – | – | CCC[C@H](NC(=O)[C@H](CCCNC(=N)N)NC(=O)[C@@H]1CCCN1C(=O)[C@H](CCCNC(=N)N)NC(=O)[C@H](N)CCCCN)C(=O)N[C@@H](Cc1ccc(O)cc1)C(=O)N[C@@H](CN)C(=O)N[C@@H](CCC(C)C)C(N)=O | – |
| 92 | 73 | – | CCC[C@H](NC(=O)[C@H](CCCNC(=N)N)NC(=O)[C@@H]1CCCN1C(=O)[C@H](CCCNC(=N)N)NC(=O)[C@@H](N)CCCCN)C(=O)N[C@@H](Cc1ccc(O)cc1)C(=O)N[C@@H](CN)C(=O)N[C@@H](CCC(C)C)C(N)=O | – |
| 96 | 88 | – | CCC[C@H](NC(=O)[C@H](CCCNC(=N)N)NC(=O)[C@@H]1CCCN1C(=O)[C@H](CCCNC(=N)N)NC(=O)[C@@H](N)CCCNC(=N)N)C(=O)N[C@@H](Cc1ccc(O)cc1)C(=O)N[C@@H](CN)C(=O)N[C@@H](CCC(C)C)C(N)=O | – |
| – | – | 1170 | CCC[C@H](NC(=O)[C@H](CCCN=C(N)N)NC(=O)[C@@H]1CCCN1C(=O)[C@H](CCCN=C(N)N)NC(=O)[C@H](CCCN=C(N)N)NC(C)=O)C(=O)N[C@@H](Cc1ccc(O)cc1)C(=O)N[C@@H](CN)C(=O)N[C@@H](CCC(C)C)C(N)=O (HELM PEPTIDE1{[ac].R.R.P.R.[Nva].Y.[NC[C@H](N[*:1])C(=O)[*:2]].[CC(C)CC[C@H](N[*:1])C(=O)[*:2]].[am]}$$$$V2.0) | – |
| – | – | 400 | CCC[C@H](NC(=O)[C@H](CCCN=C(N)N)NC(=O)[C@@H]1CCCN1C(=O)[C@@H](N)CCCN=C(N)N)C(=O)N[C@@H](Cc1ccc(O)cc1)C(=O)N[C@H](CS)C(=O)N[C@@H](CCC(C)C)C(N)=O | – |
| 69 | – | – | CCC[C@H](NC(=O)[C@H](CCCNC(=N)N)NC(=O)[C@@H]1CCCN1C(=O)[C@H](CCCNC(=N)N)NC(=O)[C@H](N)CCCNC(=N)N)C(=O)N[C@@H](Cc1ccc(O)cc1)C(=O)N[C@@H](CN)C(=O)N[C@@H](CCC(C)C)C(=O)O | – |
| – | – | 840 | CCC[C@H](NC(=O)[C@H](CCCN=C(N)N)NC(=O)[C@@H]1CCCN1C(=O)[C@H](CCCN=C(N)N)NC(=O)[C@@H](N)CCCN=C(N)N)C(=O)N[C@@H](Cc1ccc(O)cc1)C(=O)N[C@@H](CN)C(=O)N[C@@H](CCC(C)C)C(N)=O | – |
| 48 | – | – | CCC[C@H](NC(=O)[C@H](CCCNC(=N)N)NC(=O)[C@@H]1CCCN1C(=O)[C@H](CCCNC(=N)N)NC(=O)[C@H](N)CCCCN)C(=O)N[C@@H](Cc1ccc(O)cc1)C(=O)N[C@@H](CN)C(=O)N[C@@H](CCC(C)C)C(=O)O | – |
